Test [1] has as its system Plasmodium falciparum. Briefly: Antiplasmodial activity against chloroquine-susceptible Plasmodium falciparum FCR3. Format: functional, organism-based. Put shortly: (§1)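 Synchronous cultures in RPMI 1640 with 10% human serum, 25 mM HEPES (pH 7.2), hypoxanthine and 2% hematocrit type O+ RBCs, under 5% CO2/5% O2/90% N2 at 37 °C. DMSO stocks were serially diluted 2-fold and added to infected RBCs at 0.5% parasitemia, then incubated 52 h. Ring forms on Giemsa smears were counted against controls. Single assay per concentration; IC50 by probit.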

Test [2] has as its system Plasmodium falciparum. Briefly: Antiplasmodial activity against chloroquine-resistant Plasmodium falciparum K1. Format: functional, organism-based. The method, boiled down:
as §1

Test [3] deals with Plasmodium berghei. The test can be described thus: Antimalarial activity in Plasmodium berghei NK65 infected ICR mice (Mus musculus) as reduced parasitemia at 100 mg/kg/day peroral dose for 4 days. Format: functional. The arrangement: scale not given: the % may be the effect or the level left. The method, boiled down: (§2)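 Peters 4-day suppressive test in 7-week-old outbred SPF male ICR mice, five per group. Mice infected i.p. with 10^5 P. berghei NK65-parasitized erythrocytes taken from donor mice. Compound dissolved in DMSO and diluted with distilled water (final DMSO below 0.2%). Given orally by metal catheter once daily for 4 days, first dose 2–4 h p.i.; controls received distilled water. Day-4 Giemsa tail-blood smears scored microscopically; suppression calculated against controls.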

The test system of test [4] is Plasmodium berghei. The test can be described thus: Antimalarial activity in […] NK65 infected ICR mice (Mus musculus) as reduced parasitemia at 500 mg/kg/day peroral dose after 4 days. The arrangement: scale not given: the % may be the effect or the level left. It counts as functional. Particulars: route oral. The method, boiled down:
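Male ICR mice, 7 weeks old, were infected ip with 10^5 P. berghei NK65-parasitized erythrocytes from donor mice, five per group. Dosing began 2–4 h p.i., given orally by metal catheter once daily for 4 days. Compound was in DMSO diluted with distilled water (final DMSO <0.2%); controls got water. On day 4, tail-vein Giemsa smears gave parasitemia; suppression was calculated versus control.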

Test [5] has as its system Plasmodium berghei. Briefly: Antimalarial activity in Plasmodium berghei NK65 infected ICR mice (Mus musculus) as reduced parasitemia at 250 mg/kg/day peroral dose for 4 days. Format: functional. The arrangement: scale not given: the % may be the effect or the level left. To be noted: route oral. The method, boiled down: as §2

Activity calls are given as the source filed them. The calls are words filed in the database; no cut-off is given here.

As a reminder, the IC50 is the concentration at which inhibition is half-maximal. For `C/C(=C\CC/C=C(\C)CC[C@@H](O)[C@]1(C)CC[C@H](C(C)(C)O)O1)CC[C@@H](O)[C@]1(C)CC[C@H](C(C)(C)O)O1` [EKEBERIN D4], the IC50 in test [1] was found to be 40 µM.

Turning to `CC(=O)OC[C@](C)(O)[C@H](O)CC/C(C)=C/CC/C(C)=C/CC/C=C(\C)CC/C=C(\C)CC[C@@H](O)C(C)(C)O` [EKEBERIN D5], the IC50 worked out at 137 µM in test [2] and 55 µM in test [1].

For the compound `CC(=O)OC[C@](C)(O)[C@@H](CC/C(C)=C/CC/C(C)=C/CC/C=C(\C)CC/C=C(\C)CC[C@@H](O)C(C)(C)O)OC(C)=O`, the figures for the IC50 in test [2] and in test [1] were 97 µM and 113 µM, respectively.

Turning to `C/C(=C\CC/C=C(\C)CC/C=C(\C)CC[C@@H](O)C(C)(C)O)CC/C=C(\C)CC[C@@H](O)C(C)(C)O`, the IC50 in test [2] was 59 µM; in test [1], 55 µM. Further, the Activity is given as 26.5% in test [3] (route oral), 20.5% in test [4] and 26.5% in test [5].

`C/C(=C\CC/C=C(\C)CC/C=C(\C)CC[C@@H](O)[C@@](C)(O)CO)CC/C=C(\C)CC[C@@H](O)C(C)(C)O`: the IC50 in test [2] was found to be 7 µM; in test [1], 18 µM. Further, the outcome in test [3] was inactive. Further, the Activity in test [4] amounted to 52.9%; in test [5], 41.2%.

In turn, `CC1(C)C(=O)C=C[C@]2(C)[C@H]3CC[C@@]4(C)[C@H](c5ccco5)OC(=O)[C@H]5O[C@]54[C@]3(C)C(=O)C[C@@H]12` came in with an IC50 in test [1] of 6 µM.

(Values after ChEMBL document CHEMBL1144785, “Antiplasmodial triterpenoids from Ekebergia capensis” (J Nat Prod, 2008).)
